Consider 8 compounds from ChEMBL document CHEMBL1156121, “Synthesis and antioxidant properties of some novel 5H-dibenz[b,f]azepine derivatives in different in vitro model systems” (Eur J Med Chem, 2010).

Assay [1] concerns Blood. The assay is described as follows: Antioxidant activity against copper-induced low density lipoprotein oxidation in human blood assessed as malonoldehyde formation at 25 uM after 6 hrs by thiobarbituric acid method. It is filed as functional. The method in brief:
(§1)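 Human LDL isolated from fasting volunteers' plasma by ultracentrifugation, then dialysed against PBS pH 7.4 (0.1 mg LDL protein/mL). Compounds at 10 and 25 were incubated with LDL and 40 µL of 2 mM CuSO4 in 50 mM phosphate buffer pH 7.4 at 37 °C. Controls were run without compound and without copper. Aliquots taken at 2, 4 and 6 h were heated with TBA/TCA at 95 °C for 45 min. TBARS (MDA) was read at 532 nm.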

In assay [2] the test system is Radical scavenging activity. The assay is described as follows: Antioxidant activity assessed as DPPH radical scavenging activity. It is filed as functional. A digest of the protocol: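 Ethanolic compound solutions (10, 25, 50, 100, 200, 500) were mixed with 0.1 mM DPPH in ethanol (4 mL to 1 mL sample) and kept in the dark at room temperature for 20 min. A517 was compared with a compound-free blank, giving % inhibition = (A0−A1)/A0×100. IC50 was read from the plot of % scavenging against concentration.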
On the technique in general: Loss of DPPH colour is used to gauge radical scavenging.

Assay [3] relates to Blood. Briefly: Antioxidant activity against copper-induced low density lipoprotein oxidation in human blood assessed as malonoldehyde formation at 10 uM after 6 hrs by thiobarbituric acid method. The class given is functional. A digest of the protocol:
as §1

Assay [4] concerns Blood. Briefly: Antioxidant activity against copper-induced low density lipoprotein oxidation in human blood assessed as malonoldehyde formation at 10 uM after 2 hrs by thiobarbituric acid method. It is filed as functional. The method in brief: as §1
The test system of assay [5] is Blood. The assay is described as follows: Antioxidant activity against copper-induced low density lipoprotein oxidation in human blood assessed as malonoldehyde formation at 25 uM after 2 hrs by thiobarbituric acid method. It is filed as functional. The method in brief:
as §1

A short description of assay [6]: Antioxidant activity assessed as reduction of […]/ferricyanide complex. It is filed as functional. A digest of the protocol: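 Oyaizu method. Compounds (50 and 100) were incubated in 0.2 M phosphate buffer pH 6.6 with 1% potassium ferricyanide at 50 °C for 20 min. After adding 10% TCA and centrifuging, the supernatant was diluted with water and mixed with 0.1% FeCl3, then A700 was read. Values are means of three independent samples.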

For assay [7], the system named is Blood. The assay is described as follows: Antioxidant activity against copper-induced low density lipoprotein oxidation in human blood assessed as malonoldehyde formation by thiobarbituric acid method. It is filed as functional, tissue-based. The method in brief: as §1
A short description of assay [8]: Antioxidant activity against lipid peroxidation at 25 uM by beta-carotene linoleate method. The class given is functional. The method in brief: (§2)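 β-Carotene/linoleic acid/Tween-40 emulsion, with chloroform removed, was mixed with compound in ethanol; BHA and ascorbic acid were run at the same concentrations as references. Absorbance was read at 470 nm at t=0 and then every 30 min to 180 min. Results are given as % antioxidant activity, mean ± SD, n = 3.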

Assay [9] is described as follows: Antioxidant activity against lipid peroxidation at 50 uM by beta-carotene linoleate method. It is filed as functional. A digest of the protocol:
as §2

Active and inactive are the calls of the source. The calls are words filed in the database; no cut-off is given here.

Regarding `O=C(CCCl)N1c2ccccc2C=Cc2ccccc21`, the Activity in the assay with Blood [1] was determined as 12.43%; in the assay with Blood [3] it was 8.87%; with Blood [4], 5.34%; with Blood [5] it was 7.43%. For the same compound, the outcome (in assay [2]; in assay [6]; in the assay on Blood [7]) was inactive.
As to `O=C(CCNc1cccc(O)c1)N1c2ccccc2C=Cc2ccccc21`, the IC50 (as a rule, the concentration at which inhibition is half-maximal) in assay [2] was determined as 17.4 µM. Besides, in [6], the Activity entry was “Dose-dependent effect”. Moreover, in the assay on Blood [7], the result was Active.
The like results for `O=C(CCNc1ccccc1O)N1c2ccccc2C=Cc2ccccc21` were, in that order, 16.1 µM, “Dose-dependent effect” and “Active”.
For `O=C1O[C@H]([C@@H](O)CO)C(O)=C1O` [ASCORBIC ACID], in assay [2], the half-inhibitory concentration (IC50) stood at 13.2 µM.
In the case of `COc1cc(NCCC(=O)N2c3ccccc3C=Cc3ccccc32)ccc1O`, the Activity in the assay on Blood [1] is 89.61%; in assay [8], 91.5%; in the assay with Blood [3] it was 72.93%; in the assay on Blood [4] it was 56.13%; in the assay with Blood [5] it was 70.41%; in assay [6] it was “Dose-dependent effect”. In assay [9], this compound returned an Activity of 91.3%. Further, the IC50 in assay [2] stood at 13.9 µM.
For the compound `O=C(CCNc1ccc(O)c([N+](=O)[O-])c1)N1c2ccccc2C=Cc2ccccc21`, the Activity in assay [8] is 88.4%; in [6], “Dose-dependent effect”; in assay [9], 90%. Moreover, the IC50 in [2] worked out at 14.8 µM. The outcome in the assay with Blood [7] was Active.
Turning to `COc1ccc(O)c(C(C)(C)C)c1.COc1ccc(O)cc1C(C)(C)C` [BUTYLATED HYDROXYANISOLE], the IC50 in assay [2] stood at 14.1 µM.
With `O=C(CCNc1ccc(O)cc1)N1c2ccccc2C=Cc2ccccc21`, the Activity in assay [8] is 87.1%; in assay [6], “Dose-dependent effect”; in assay [9], 88.7%. Moreover, the IC50 in assay [2] stood at 15.3 µM. Further, in the assay on Blood [7], the result was Active.
